Experiment [1] addresses T1, Alpha-1A adrenergic receptor (Rattus norvegicus, UniProt P43140).
T1 sequence (P43140 whole entry): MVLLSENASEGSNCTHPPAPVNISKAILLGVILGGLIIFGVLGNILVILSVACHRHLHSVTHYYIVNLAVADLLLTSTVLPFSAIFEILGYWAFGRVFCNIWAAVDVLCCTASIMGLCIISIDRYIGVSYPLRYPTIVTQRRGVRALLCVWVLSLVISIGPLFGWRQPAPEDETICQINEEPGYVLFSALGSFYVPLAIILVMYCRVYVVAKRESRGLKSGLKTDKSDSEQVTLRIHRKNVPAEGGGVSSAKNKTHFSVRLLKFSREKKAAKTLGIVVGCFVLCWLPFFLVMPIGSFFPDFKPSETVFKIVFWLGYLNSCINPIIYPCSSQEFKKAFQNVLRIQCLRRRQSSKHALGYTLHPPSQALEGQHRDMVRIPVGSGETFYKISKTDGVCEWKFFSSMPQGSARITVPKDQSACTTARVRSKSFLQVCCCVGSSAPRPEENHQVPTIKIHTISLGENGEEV
Description: Binding affinity measured for alpha-1 adrenergic receptor by displacement of [3H]prazosin from rat cortical membranes. The format is cell membranes, Membrane. A general note: Loss of bound radioactivity is the signal in a displacement assay; it reports binding, not function.

The target in experiment [2] is T2, Adrenergic receptor alpha-2 (Homo sapiens, UniProt P08913+P18825+P18089).
T2 sequence (P08913 whole entry): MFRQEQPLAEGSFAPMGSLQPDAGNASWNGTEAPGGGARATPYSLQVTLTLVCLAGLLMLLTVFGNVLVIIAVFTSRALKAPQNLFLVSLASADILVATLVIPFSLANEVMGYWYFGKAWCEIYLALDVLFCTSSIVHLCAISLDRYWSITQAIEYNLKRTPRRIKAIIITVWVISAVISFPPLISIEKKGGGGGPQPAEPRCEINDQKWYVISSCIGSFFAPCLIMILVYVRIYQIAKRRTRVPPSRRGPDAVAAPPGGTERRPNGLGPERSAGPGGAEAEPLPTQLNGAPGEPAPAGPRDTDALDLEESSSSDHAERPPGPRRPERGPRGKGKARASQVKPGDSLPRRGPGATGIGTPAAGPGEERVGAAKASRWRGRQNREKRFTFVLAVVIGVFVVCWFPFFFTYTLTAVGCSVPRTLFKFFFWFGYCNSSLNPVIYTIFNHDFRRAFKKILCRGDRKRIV
T2 sequence (P18825 whole entry): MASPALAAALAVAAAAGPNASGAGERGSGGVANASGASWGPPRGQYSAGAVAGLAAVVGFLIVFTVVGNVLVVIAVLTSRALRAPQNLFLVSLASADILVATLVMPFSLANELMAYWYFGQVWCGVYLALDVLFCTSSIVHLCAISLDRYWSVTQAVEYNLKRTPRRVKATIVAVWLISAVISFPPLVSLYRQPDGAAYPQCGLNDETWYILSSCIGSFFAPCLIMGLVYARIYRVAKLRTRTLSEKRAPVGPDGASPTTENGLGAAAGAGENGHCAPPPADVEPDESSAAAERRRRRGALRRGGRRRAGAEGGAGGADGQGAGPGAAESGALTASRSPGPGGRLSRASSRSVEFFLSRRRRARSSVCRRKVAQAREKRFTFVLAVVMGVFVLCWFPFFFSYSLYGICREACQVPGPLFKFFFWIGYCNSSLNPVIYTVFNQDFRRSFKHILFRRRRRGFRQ
T2 sequence (P18089 whole entry): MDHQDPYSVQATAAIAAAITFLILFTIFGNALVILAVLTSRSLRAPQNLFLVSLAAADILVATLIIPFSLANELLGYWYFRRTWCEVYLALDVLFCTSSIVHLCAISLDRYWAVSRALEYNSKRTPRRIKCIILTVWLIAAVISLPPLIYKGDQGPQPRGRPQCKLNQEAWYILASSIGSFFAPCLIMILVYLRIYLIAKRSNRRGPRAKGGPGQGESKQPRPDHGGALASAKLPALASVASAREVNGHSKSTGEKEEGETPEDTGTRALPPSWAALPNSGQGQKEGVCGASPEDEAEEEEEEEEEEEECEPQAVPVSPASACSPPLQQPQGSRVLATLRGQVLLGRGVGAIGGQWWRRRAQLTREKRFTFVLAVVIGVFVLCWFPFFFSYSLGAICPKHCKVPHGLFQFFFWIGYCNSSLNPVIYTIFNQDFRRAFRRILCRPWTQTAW
Description: Binding affinity towards Alpha-2 adrenergic receptor in human platelet membranes using [3H]yohimbine. The format is cell membranes. Summed up:
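Human platelet membranes, [3H]yohimbine 3.5 nM; nonspecific binding defined by 100 μM phentolamine. Competition run 45–60 min at 37 °C, stopped by rapid vacuum filtration over glass-fiber filters and ice-chilled buffer washes. IC50 by nonlinear regression, mean of three to seven experiments; converted to Ki with the Cheng–Prusoff equation.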

Experiment [3] deals with T3, 5-hydroxytryptamine receptor 1A (Rattus norvegicus, UniProt P19327).
T3 sequence (P19327 whole entry): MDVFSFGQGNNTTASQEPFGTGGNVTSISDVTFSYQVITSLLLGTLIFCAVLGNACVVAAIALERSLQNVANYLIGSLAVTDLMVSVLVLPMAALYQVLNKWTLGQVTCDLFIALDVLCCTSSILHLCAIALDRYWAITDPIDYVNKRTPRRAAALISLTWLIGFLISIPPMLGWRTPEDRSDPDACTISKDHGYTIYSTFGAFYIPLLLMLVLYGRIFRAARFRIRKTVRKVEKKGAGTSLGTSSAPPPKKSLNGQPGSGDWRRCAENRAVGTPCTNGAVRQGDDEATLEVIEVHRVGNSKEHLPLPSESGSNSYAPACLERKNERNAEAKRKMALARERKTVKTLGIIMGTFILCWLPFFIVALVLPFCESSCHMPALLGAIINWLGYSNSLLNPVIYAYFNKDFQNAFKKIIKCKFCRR
Briefly: Binding affinity for 5-hydroxytryptamine 1A receptor measured by displacing [3H]8-OH-DPAT from rat cortical membranes. Summed up: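 Rat hippocampus or cortex membranes; 1 nM [3H]-8-OH-DPAT; nonspecific binding set with 1 μM serotonin. Incubated with competing drug 45–60 min at 37 °C in buffer, then vacuum-filtered on glass-fiber filters and washed with ice-cold buffer. IC50 from nonlinear fit of competition curves, mean of 3–7 experiments. Ki by Cheng–Prusoff.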

The target in experiment [4] is T1, Alpha-1A adrenergic receptor. Description: Binding affinity for Alpha-1 adrenergic receptor measured by displacing [3H]prazosin from rat cortical membranes. A digest of the protocol: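 Rat cortex membranes labelled with 0.4 nM [3H]prazosin; 10 μM phentolamine defined nonspecific binding. Incubation with competing drugs 45–60 min at 37 °C, then vacuum filtration on glass-fiber filters with ice-chilled buffer wash. IC50 by nonlinear curve fitting (three to seven experiments); Ki via Cheng–Prusoff using KD 0.1 nM for [3H]prazosin.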

Experiment [5] has as its target T3, 5-hydroxytryptamine receptor 1A.
The target in experiment [6] is Beta-2 adrenergic receptor (Homo sapiens, UniProt P07550). Briefly: Binding affinity towards Beta-2 adrenergic receptor in human peripheral mononuclear leukocyte membranes using [125I]pindolol. Summed up:
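Membranes from human peripheral blood mononuclear leukocytes bound [125I]pindolol (100 pM); 1 μM (-)-propranolol gave nonspecific binding. 45–60 min at 37 °C with or without competitors, then rapid filtration through glass-fiber filters and ice-cold buffer wash. IC50 from nonlinear fitting over three to seven experiments; Ki by Cheng–Prusoff.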

pKi: −log10 of the molar value. Where only a bound is given, the exact number is not on record here.

Chain of Beta-2 adrenergic receptor (P07550 whole entry): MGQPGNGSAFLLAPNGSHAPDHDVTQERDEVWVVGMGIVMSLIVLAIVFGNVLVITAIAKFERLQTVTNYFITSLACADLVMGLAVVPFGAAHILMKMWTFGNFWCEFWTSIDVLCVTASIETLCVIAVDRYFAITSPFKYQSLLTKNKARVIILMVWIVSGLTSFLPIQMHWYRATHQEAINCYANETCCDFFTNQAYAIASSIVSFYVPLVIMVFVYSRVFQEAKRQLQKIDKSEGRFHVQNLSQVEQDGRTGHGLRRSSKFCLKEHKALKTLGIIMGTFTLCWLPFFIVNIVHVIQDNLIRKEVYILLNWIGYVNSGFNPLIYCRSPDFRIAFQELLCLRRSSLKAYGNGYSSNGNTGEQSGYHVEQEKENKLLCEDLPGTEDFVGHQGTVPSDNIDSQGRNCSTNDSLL

Take `CN(C)CCn1c(=O)[nH]c2c([nH]c3ccccc32)c1=O`: the negative logarithm of the Ki (pKi) (in general, the Ki on a negative log10 scale, so that one unit is a factor of ten) in experiment [1] is less than 4.00.
In the case of `COc1ccccc1N1CCN(CCn2c(=O)c3c(c4ccccc4n3C)n(C)c2=O)CC1`, in experiment [2], the Ki (in general, the dissociation constant of the complex between target and ligand, obtained from inhibition or displacement) turned out to be 2215 nM. Besides, the figures for the pKi in experiment [3] and in experiment [4] were 8.82 and 9.49, respectively.
In the case of `CCOC(=O)N1CCN(CCn2c(=O)[nH]c3c([nH]c4ccccc43)c2=O)CC1`, the pKi in experiment [1] was less than 4.00.
On the same count and under the same terms, then `CN(C)CCCn1c(=O)[nH]c2c([nH]c3ccccc32)c1=O`, with less than 4.00; and `CCN(CC)CCCn1c(=O)[nH]c2c([nH]c3ccccc32)c1=O`, with less than 4.00.
Regarding `Clc1ccccc1N1CCNCC1`, the negative-log Ki (pKi) is 6.15 in experiment [1] and 6.65 in experiment [5].
`O=c1[nH]c2c([nH]c3ccccc32)c(=O)n1CCN1CCOCC1`: in experiment [1], the negative-log Ki (pKi) was less than 4.00.
As for `O=c1[nH]c2c([nH]c3ccccc32)c(=O)n1CCN1CCN(c2ccc(Cl)cc2)CC1`, in experiment [2], the inhibition constant Ki was more than 100000 nM. The figures for the negative-log Ki (pKi) in experiment [3], in experiment [6] and in experiment [4] were less than 4.00, less than 4.00 and not above 5.00, respectively.
On to `O=c1[nH]c2c([nH]c3ccccc32)c(=O)n1CCN1CCN(c2ccccc2)CC1`, for which the Ki in experiment [2] is listed as more than 100000 nM. Further, the results for the pKi in experiment [3], in experiment [6] and in experiment [4] were less than 4.00, less than 4.00 and 8.74, respectively.
For `O=c1[nH]c2c([nH]c3ccccc32)c(=O)n1CCN1CCCC1`, the pKi in experiment [1] is less than 4.00.
Regarding `COc1ccccc1N1CCN(CCn2c(=O)[nH]c3c([nH]c4ccccc43)c2=O)CC1`, the Ki entry in experiment [2] is recorded as “>= 1000 nM”. Moreover, the negative logarithm of the Ki (pKi) in experiment [3] is 7.30; in experiment [6], less than 4.00; in experiment [4], 9.68.
In experiment [2], `O=c1[nH]c2c([nH]c3ccccc32)c(=O)n1CCN1CCN(c2ccccc2Cl)CC1` showed a Ki of more than 100000 nM. Besides, the pKi was less than 4.00 in experiment [3], less than 4.00 in experiment [6] and 9.28 in experiment [4].
In turn, `O=c1[nH]c2c([nH]c3ccccc32)c(=O)n1CCN1CCCCC1` gave a negative-log Ki (pKi) in experiment [1] of less than 4.00.
Take `COc1ccccc1N1CCN(CCCn2c(=O)[nH]c3c([nH]c4ccccc43)c2=O)CC1`: the Ki in experiment [2] worked out at 55 nM. Also, the negative logarithm of the Ki (pKi) in experiment [3] was 6.51; in experiment [6], 5.93; in experiment [4] it was 7.89.
For the molecule `O=c1[nH]c2c([nH]c3ccccc32)c(=O)n1CCN1CCNCC1`, in experiment [4], the negative logarithm of the Ki (pKi) is less than 4.00.
In turn, `CCN(CC)CCn1c(=O)[nH]c2c([nH]c3ccccc32)c1=O` had a pKi in experiment [1] of less than 4.00.
Regarding `COc1ccccc1N1CCNCC1`, the figures for the pKi in experiment [1] and in experiment [3] were 5.45 and 6.55, respectively.
On to `COc1ccc(N2CCN(CCn3c(=O)[nH]c4c([nH]c5ccccc54)c3=O)CC2)cc1`, for which, in experiment [2], the Ki is more than 100000 nM. Moreover, the results for the pKi in experiment [3], in experiment [6] and in experiment [4] were less than 4.00, less than 4.00 and less than 5.30, respectively.
